Measured values reported in ChEMBL document CHEMBL1671760, “Pharmacokinetics and pharmacogenomics of once-daily raltegravir and atazanavir in healthy volunteers” (Antimicrob Agents Chemother, 2010).

Key:
[1] = Cmax in healthy human plasma at 400 mg, po Bid for 1 week by LC-MS/MS analysis; format: ADME, organism-based; design: dose 400 mg, route oral
Summary of the method: (§1)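 Healthy volunteers (24–51 y) took raltegravir 400 mg twice daily for 1 week in a crossover with at least 3 days between arms, dosing ≥1 h before or 2 h after food. After a witnessed dose, blood was drawn at 1, 2, 4, 8 and 12 h, with meals from 1 h. Plasma was analysed by LC-MS-MS after acetonitrile precipitation, using noncompartmental linear-trapezoidal AUC and log10-transformed geometric means.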

[2] = Ctau in healthy human plasma at 400 mg, po Bid for 1 week by LC-MS/MS analysis; format: ADME, organism-based; conditions: read-out: Ctau; summary of the method: as §1
[3] = Plasma concentration in healthy human at 400 mg, po Bid for 1 week measured 12 hrs post dose by LC-MS/MS analysis; format: ADME, organism-based; summary of the method: as §1
[4] = AUC (0 to12 hrs) in healthy human at 400 mg, po Bid for 1 week by LC-MS/MS analysis; format: ADME, organism-based; design: dose 400 mg, time < 12 hr, route oral; conditions: plasma; summary of the method: as §1
[5] = AUC (0 to tau) in healthy human at 400 mg, po Bid for 1 week by LC-MS/MS analysis; format: ADME, organism-based; conditions: plasma; summary of the method: as §1
[6] = test system: Homo sapiens; assay: AUC (0 to tau) in human at 400 mg, po Bid coadministered with atazanavir 400 mg, po qd for 1 week by LC-MS/MS analysis; format: ADME, organism-based, Plasma; conditions: in vivo, 168 h, in the assay text read “po qd” for “po Bid”
Summary of the method: (§2)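 Arm B of a crossover in healthy adults (24–51 y), separated from the other arm by at least 3 days. Subjects took raltegravir 400 mg plus atazanavir 400 mg once daily for 1 week in a semifasted state. Plasma was sampled over 24 h after a witnessed dose. Raltegravir was quantified by LC-MS-MS after acetonitrile protein precipitation, and the glucuronide by negative-mode SRM (m/z 619.1→316.0) with a d3 internal standard. Noncompartmental analysis used the linear trapezoidal rule.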

[7] = Drug level in healthy human urine at 400 mg, po Bid coadministered with atazanavir 400 mg, po qd for 1 week measured at 0-12 hrs post dose by LC-MS/MS analysis; format: ADME, organism-based; conditions: in vivo, in the assay text read “po qd” for “po Bid”
Summary of the method: (§3)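 Steady state was reached after 1 week of once-daily raltegravir 400 mg with atazanavir 400 mg in healthy adults. All urine was collected over 24 h after the witnessed dose and combined into 2-h pools. Raltegravir and raltegravir-glucuronide were assayed by LC-MS-MS, and amounts excreted were summed for 0–12 h and 12–24 h.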

[8] = Drug level in healthy human urine at 400 mg, po Bid coadministered with atazanavir 400 mg, po qd for 1 week measured at 12 to 24 hrs post dose by LC-MS/MS analysis; format: ADME, organism-based; conditions: in vivo, in the assay text read “po qd” for “po Bid”; summary of the method: as §3
[9] = Drug level in healthy human urine at 400 mg, po Bid for 1 week measured at 0-12 hrs post dose by LC-MS/MS analysis; format: ADME, organism-based; conditions: in vivo
Summary of the method: (§4)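 Healthy volunteers took raltegravir 400 mg twice daily for 1 week. After the witnessed dose, all urine was collected over 12 h and pooled into 2-h aliquots, then frozen at −70°C. Raltegravir and its glucuronide were measured by LC-MS-MS, and amounts were summed over 0–12 h. Values are geometric means of log10-transformed data.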

[10] = Apparent total plasma clearance in healthy human at 400 mg, po Bid for 1 week by LC-MS/MS analysis; format: ADME, organism-based
Summary of the method: (§5)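 Raltegravir 400 mg was given twice daily for 1 week, with 12-h plasma and urine profiles measured by LC-MS-MS. Apparent oral clearance was dose/AUC over the dosing interval. Renal clearance was the amount excreted in urine divided by plasma AUC over the same interval. Fe/F was Ae/(dose/F), with F unknown.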

[11] = Renal clearance in healthy human at 400 mg, po Bid for 1 week by LC-MS/MS analysis; format: ADME, organism-based; conditions: plasma, read-out: CL_renal; summary of the method: as §5
[12] = Apparent clearance of oral drug in healthy human assessed as drug excreted unchanged at 400 mg, po Bid for 1 week by LC-MS/MS analysis; format: ADME, organism-based; conditions: in vivo, read-out: Fraction excreted unchanged; summary of the method: as §5
[13] = Apparent total plasma clearance in healthy human at 400 mg, po Bid coadministered with atazanavir 400 mg, po qd for 1 week by LC-MS/MS analysis; format: ADME, organism-based; conditions: in the assay text read “po qd” for “po Bid”
Summary of the method: (§6)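 Once-daily raltegravir 400 mg with atazanavir 400 mg was given for 1 week, with plasma and urine collected over 24 h and assayed by LC-MS-MS. Clearances were computed noncompartmentally: CL/F = dose/AUC(τ), renal CL = urinary amount/plasma AUC over the same interval, and Fe/F = Ae/(dose/F).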

[14] = Renal clearance in healthy human at 400 mg, […] coadministered with atazanavir 400 mg, po qd for 1 week by LC-MS/MS analysis; format: ADME, organism-based; conditions: plasma, read-out: CL_renal; summary of the method: as §6
[15] = Apparent clearance of oral drug in healthy human assessed as drug excreted unchanged at 400 mg, po […] coadministered with atazanavir 400 mg, po qd for 1 week by LC-MS/MS analysis; format: ADME, organism-based; conditions: in vivo, read-out: Fraction excreted unchanged; summary of the method: as §6
[16] = test system: Plasma; assay: Cmax in healthy human plasma assessed as raltegravir-glucoronide at 400 mg, po Bid for 1 week by LC-MS/MS analysis; format: ADME, organism-based; design: dose 400 mg, route oral; conditions: in vivo, 168 h; summary of the method: as §1
[17] = test system: Plasma; assay: Ctau in healthy human plasma assessed as raltegravir-glucoronide at 400 mg, po Bid for 1 week by LC-MS/MS analysis; format: ADME, organism-based; conditions: in vivo, 168 h; summary of the method: as §1
[18] = test system: Plasma; assay: Plasma concentration in healthy human assessed as raltegravir-glucoronide at 400 mg, po Bid for 1 week measured 12 hrs post dose by LC-MS/MS analysis; format: ADME, organism-based; conditions: in vivo; summary of the method: as §1
[19] = test system: Homo sapiens; assay: AUC (0 to12 hrs) in healthy human assessed as raltegravir-glucoronide at 400 mg, po Bid for 1 week by LC-MS/MS analysis; format: ADME, organism-based, Plasma; design: dose 400 mg, time < 12 hr, route oral; conditions: in vivo, 12 h; summary of the method: as §1
[20] = test system: Plasma; assay: Cmax in healthy human plasma assessed as raltegravir-glucoronide at 400 mg, […] coadministered with atazanavir 400 mg, po qd for 1 week by LC-MS/MS analysis; format: ADME, organism-based; design: dose 400 mg, route oral; conditions: in vivo, 168 h; summary of the method: as §2
[21] = test system: Plasma; assay: Ctau in healthy human plasma assessed as raltegravir-glucoronide at 400 mg, […] coadministered with atazanavir 400 mg, po qd for 1 week by LC-MS/MS analysis; format: ADME, organism-based; conditions: in vivo, 168 h; summary of the method: as §2
[22] = test system: Plasma; assay: Plasma concentration in healthy human assessed as raltegravir-glucoronide at 400 mg, po […] coadministered with atazanavir 400 mg, po qd for 1 week measured 12 hrs post dose by LC-MS/MS analysis; format: ADME, organism-based; conditions: in vivo; summary of the method: as §2
[23] = Drug level in healthy human urine assessed as raltegravir-glucoronide at 400 mg, […] coadministered with atazanavir 400 mg, po qd for 1 week measured at 0-12 hrs post dose by LC-MS/MS analysis; format: ADME, organism-based; conditions: in vivo; summary of the method: as §3
[24] = Drug level in healthy human urine assessed as raltegravir-glucoronide at 400 mg, […] coadministered with atazanavir 400 mg, po qd for 1 week measured at 12 to 24 hrs post dose by LC-MS/MS analysis; format: ADME, organism-based; conditions: in vivo; summary of the method: as §3
[25] = test system: Homo sapiens; assay: AUC (12 to 24 hrs) in healthy human assessed as raltegravir-glucoronide at 400 mg, po […] coadministered with atazanavir 400 mg, po qd for 1 week by LC-MS/MS analysis; format: ADME, organism-based, Plasma; design: time 12-24 hr, dose 400 mg, route oral; conditions: in vivo; summary of the method: as §2
[26] = Drug level in healthy human urine assessed as raltegravir-glucoronide at 400 mg, po Bid for 1 week measured at 0-12 hrs post dose by LC-MS/MS analysis; format: ADME, organism-based; conditions: in vivo; summary of the method: as §4
[27] = test system: Plasma; assay: Renal clearance in healthy human assessed as raltegravir-glucoronide at 400 mg, po Bid for 1 week by LC-MS/MS analysis; format: ADME, organism-based; conditions: in vivo, 168 h; summary of the method: as §5
[28] = test system: Plasma; assay: Renal clearance in healthy human assessed as raltegravir-glucoronide at […] coadministered with atazanavir 400 mg, po qd for 1 week by LC-MS/MS analysis; format: ADME, organism-based; conditions: in vivo, 168 h; summary of the method: as §6
[29] = Ratio of drug level to raltegravir-glucoronide level in healthy human urine at 400 mg, po Bid for 1 week by LC-MS/MS analysis; format: ADME, organism-based; conditions: in vivo, 168 h; summary of the method: as §4
[30] = Ratio of drug level to raltegravir-glucoronide level in healthy human urine at 400 mg, po Bid coadministered with atazanavir 400 mg, po qd for 1 week by LC-MS/MS analysis; format: ADME, organism-based; conditions: in vivo, 168 h, in the assay text read “po qd” for “po Bid”; summary of the method: as §3
[31] = Cmax in healthy human plasma at 400 mg, po qd coadministered with atazanavir 400 mg, po qd for 1 week by LC-MS/MS analysis
[32] = Ctau in healthy human plasma at 400 mg, po qd coadministered with atazanavir 400 mg, po qd for 1 week by LC-MS/MS analysis
[33] = AUC (0 to12 hrs) in healthy human at 400 mg, po qd coadministered with atazanavir 400 mg, po qd for 1 week by LC-MS/MS analysis; conditions: plasma
[34] = AUC (12 to24 hrs) in healthy human at 400 mg, po qd coadministered with atazanavir 400 mg, po qd for 1 week by LC-MS/MS analysis; conditions: plasma
[35] = Plasma concentration in healthy human at 400 mg, po qd coadministered with atazanavir 400 mg, po qd for 1 week measured 12 hrs post dose by LC-MS/MS analysis

Q: With `Cc1nnc(C(=O)NC(C)(C)c2nc(C(=O)NCc3ccc(F)cc3)c(O)c(=O)n2C)o1` [RALTEGRAVIR] as the compound, how does the Cmax [1] read?
A: 1020 ng/mL

Q: What about the concentration at 168 h [2] of the same compound?
A: 46 ng/mL

Q: What about the concentration at 12 h [3] of the same compound?
A: 46 ng/mL

Q: What about the AUC at 12 h [4] of the same compound?
A: 3530 ng·h/mL

Q: And the AUC tau at 168 h [5]?
A: 3530 ng·h/mL

Q: And the AUC [6]?
A: 6080 ng·h/mL

Q: And the Drug uptake [7]?
A: 10.81 mg

Q: What about the Drug uptake [8] of the same compound?
A: 0.41 mg

Q: What about the Drug uptake [9] of the same compound?
A: 11.66 mg

Q: And the CL/F [10]?
A: 1890 mL/min

Q: What about the CL renal at 168 h [11] of the same compound?
A: 55 mL/min

Q: What about the dose excreted at 168 h [12] of the same compound?
A: 2.9%

Q: What about the CL/F [13] of the same compound?
A: 1100 mL/min

Q: What about the CL renal at 168 h [14] of the same compound?
A: 39 mL/min

Q: And the dose excreted at 168 h [15]?
A: 3.5%

Q: What about the Cmax [16] of the same compound?
A: 799 ng/mL

Q: What about the Ctau [17] of the same compound?
A: 45 ng/mL

Q: And the Cp [18]?
A: 45 ng/mL

Q: And the AUC [19]?
A: 3267 ng·h/mL

Q: What about the Cmax [20] of the same compound?
A: 458 ng/mL

Q: And the Ctau [21]?
A: 8 ng/mL

Q: What about the Cp [22] of the same compound?
A: 41 ng/mL

Q: What about the Drug uptake [23] of the same compound?
A: 84.51 mg

Q: What about the Drug uptake [24] of the same compound?
A: 7.03 mg

Q: What about the AUC [25] of the same compound?
A: 342 ng·h/mL

Q: And the Drug uptake [26]?
A: 82.5 mg

Q: And the CL_renal [27]?
A: 421 mL/min

Q: And the CL_renal [28]?
A: 692 mL/min

Q: And the Ratio [29]?
A: 7.08

Q: And the Ratio [30]?
A: 7.81

Q: And the Cmax [31]?
A: 1400 ng/mL

Q: And the concentration at 168 h [32]?
A: 18 ng/mL

Q: What about the AUC at 12 h [33] of the same compound?
A: 4660 ng·h/mL

Q: And the AUC [34]?
A: 875 ng·h/mL

Q: What about the concentration at 12 h [35] of the same compound?
A: 69 ng/mL
